Measured values as given in ChEMBL document CHEMBL2401698 (J Med Chem, 2013).
The source made the active and inactive calls.

What was measured:
[1] = molecular target: T1, Adenosine receptor A3 (Mus musculus) (UniProt Q61618); assay: Displacement of [125I]N6-(4-amino-3-iodobenzyl)adenosine-5'-N-methyluronamide from mouse adenosine A3 receptor expressed in HEK293 cell membranes at 10 uM after 60 mins by liquid scintillation counting analysis relative to control
T1 sequence (whole entry): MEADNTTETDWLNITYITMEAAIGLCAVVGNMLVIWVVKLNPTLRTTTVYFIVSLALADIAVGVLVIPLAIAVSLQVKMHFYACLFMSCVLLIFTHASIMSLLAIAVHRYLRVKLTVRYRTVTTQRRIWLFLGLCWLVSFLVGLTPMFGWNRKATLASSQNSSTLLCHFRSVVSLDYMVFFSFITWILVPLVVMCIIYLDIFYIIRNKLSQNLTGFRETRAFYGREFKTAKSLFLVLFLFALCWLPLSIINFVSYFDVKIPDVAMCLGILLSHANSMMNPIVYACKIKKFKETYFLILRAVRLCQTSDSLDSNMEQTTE

[2] = molecular target: Adenosine receptor A2a (Mus musculus) (UniProt Q60613); assay: Displacement of [3H]2-[p-(2-carboxyethyl)phenylethylamino]-5'-N-ethylcarboxamidoadenosine from mouse adenosine A2A receptor expressed in HEK293 cell membranes at 10 uM after 60 mins by liquid scintillation counting analysis relative to control
[3] = molecular target: T2, Adenosine receptor A1 (Mus musculus) (UniProt Q60612); assay: Displacement of [125I]N6-(4-amino-3-iodobenzyl)adenosine-5'-N-methyluronamide from mouse adenosine A1 receptor expressed in HEK293 cell membranes at 10 uM after 60 mins by liquid scintillation counting analysis relative to control
T2 sequence (whole entry): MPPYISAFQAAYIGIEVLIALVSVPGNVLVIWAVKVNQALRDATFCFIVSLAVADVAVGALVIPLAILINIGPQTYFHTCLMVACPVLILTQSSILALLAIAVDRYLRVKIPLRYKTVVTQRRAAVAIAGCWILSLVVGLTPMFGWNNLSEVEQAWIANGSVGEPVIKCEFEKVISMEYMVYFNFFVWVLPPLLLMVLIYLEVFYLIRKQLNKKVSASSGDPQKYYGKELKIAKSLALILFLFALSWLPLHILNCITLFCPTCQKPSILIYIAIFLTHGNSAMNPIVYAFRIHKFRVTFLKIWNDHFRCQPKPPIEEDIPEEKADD

[4] = molecular target: T3, Adenosine receptor A1 (Mus musculus, UniProt Q60612); assay: Agonist activity at mouse adenosine A1 receptor expressed in HEK293 cell membranes assessed as inhibition of forskolin-stimulated cAMP production preincubated for 30 mins prior to forskolin-treatment measured after 15 mins by ELISA; assay type: functional, cell-based
T3 sequence (Q60612 whole entry): T2 sequence (whole entry)

[5] = molecular target: T4, Adenosine receptor A3 (Homo sapiens) (UniProt P0DMS8); assay: Activity at human adenosine A3 receptor expressed in CHO cell membranes assessed as inhibition of forskolin-stimulated cAMP production at 10 uM preincubated for 30 mins prior to forskolin-treatment measured after 15 mins by ELISA relative to 5'-N-ethylcarboxamidoadenosine; assay type: functional, cell-based
T4 sequence (whole entry): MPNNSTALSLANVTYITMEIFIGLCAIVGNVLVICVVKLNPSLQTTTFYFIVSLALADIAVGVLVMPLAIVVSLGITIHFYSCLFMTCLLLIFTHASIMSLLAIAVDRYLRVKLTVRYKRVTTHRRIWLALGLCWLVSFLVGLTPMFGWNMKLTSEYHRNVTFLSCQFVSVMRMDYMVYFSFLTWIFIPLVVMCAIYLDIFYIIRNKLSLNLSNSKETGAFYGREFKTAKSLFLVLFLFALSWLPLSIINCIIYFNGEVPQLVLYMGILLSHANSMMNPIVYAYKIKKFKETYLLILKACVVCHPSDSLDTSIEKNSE
How it was run: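 Whole CHO cells stably expressing hA3AR, plated 24 h, washed with DMEM/50 mM HEPES pH 7.4. […] Forskolin (10 μM) then added for 15 min. Lysed in 0.1 M HCl; cAMP by enzyme immunoassay at 450 nm. Efficacy as % of reference maximum; mean ± SEM, n = 3–5.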

[6] = molecular target: Adenosine receptor A2a (Homo sapiens) (UniProt P29274); assay: Displacement of [3H]2-[p-(2-carboxyethyl)phenylethylamino]-5'-N-ethylcarboxamidoadenosine from human adenosine A2A receptor expressed in HEK293 cell membranes at 10 uM after 60 mins by liquid scintillation counting analysis relative to control
[7] = molecular target: T5, Adenosine receptor A1 (Homo sapiens) (UniProt P30542); assay: Displacement of [3H]N6-R-phenylisopropyladenosine from human adenosine A1 receptor expressed in CHO cell membranes at 10 uM after 60 mins by liquid scintillation counting analysis relative to control
T5 sequence (whole entry): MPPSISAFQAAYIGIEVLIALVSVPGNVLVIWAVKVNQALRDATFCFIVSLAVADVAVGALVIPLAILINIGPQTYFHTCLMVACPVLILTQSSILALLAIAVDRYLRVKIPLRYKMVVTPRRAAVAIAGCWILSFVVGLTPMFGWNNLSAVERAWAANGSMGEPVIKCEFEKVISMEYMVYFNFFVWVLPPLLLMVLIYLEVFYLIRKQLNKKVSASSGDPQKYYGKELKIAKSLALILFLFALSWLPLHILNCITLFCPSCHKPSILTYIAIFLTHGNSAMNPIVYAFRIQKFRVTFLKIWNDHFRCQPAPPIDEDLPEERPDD

[8] = molecular target: T1, Adenosine receptor A3 (Mus musculus); assay: Agonist activity at mouse adenosine A3 receptor expressed in HEK293 cell membranes assessed as inhibition of forskolin-stimulated cAMP production preincubated for 30 mins prior to forskolin-treatment measured after 15 mins by ELISA relative to control; assay type: functional, cell-based
[9] = molecular target: T2, Adenosine receptor A1 (Mus musculus); assay: Agonist activity at mouse adenosine A1 receptor expressed in HEK293 cell membranes assessed as inhibition of forskolin-stimulated cAMP production up to 10 uM […] measured after 15 mins […]; assay type: functional, cell-based
How it was run: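 2 × 10^5 cells/tube coincubated with forskolin (10 μM) and ligand, up to 10 μM, for 15 min at 37 °C. Stopped with 1 N HCl; cAMP by competitive binding assay. Full agonist 44 as reference; sigmoidal fit; mean ± SEM, n = 4–7.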

[10] = molecular target: T6, Adenosine receptor A3 (Mus musculus, UniProt Q61618); assay: Agonist activity at mouse adenosine A3 receptor expressed in HEK293 cell membranes assessed as inhibition of forskolin-stimulated cAMP production preincubated for 30 mins prior to forskolin-treatment measured after 15 mins by ELISA; assay type: functional, cell-based
T6 sequence (Q61618 whole entry): T1 sequence (whole entry)

[11] = molecular target: T1, Adenosine receptor A3 (Mus musculus); assay: Activity at mouse adenosine A3 receptor expressed in HEK293 cell membranes assessed as inhibition of forskolin-stimulated cAMP production preincubated for 30 mins prior to forskolin-treatment measured after 15 mins by ELISA relative to 2-chloro-N6-(3-iodobenzyl)adenosine-5'-N-methyluronamide; assay type: functional, cell-based
[12] = tested on: CHO; assay: Selectivity ratio of Ki for human adenosine A2A receptor expressed in HEK293 cell membranes to Ki for human adenosine A3 receptor expressed in CHO cell membranes; assay type: cell-based
[13] = molecular target: Adenosine receptors; A1 & A3 (Homo sapiens) (UniProt P30542+P0DMS8); assay: Selectivity ratio of Ki for human adenosine A1 receptor to Ki for human adenosine A3 receptor
[14] = species: Mus musculus; assay: Selectivity ratio of Ki for mouse adenosine A1 receptor to Ki for mouse adenosine A3 receptor
[15] = species: Mus musculus; assay: Selectivity ratio of Ki for mouse adenosine A2A receptor to Ki for mouse adenosine A3 receptor
[16] = tested on: Mus musculus; assay: Antiallodynic activity in CD-1 mouse chronic constriction injury-induced neuropathic pain model assessed as reversal of mechanoallodynia at 3 micromol/kg, ip measured 1 to 5 hrs post-treatment in presence of MRS1523; assay type: functional, organism-based
[17] = tested on: Mus musculus; assay: Antiallodynic activity in CD-1 mouse chronic constriction injury-induced neuropathic pain model assessed as effect on contralateral paw withdrawal threshold at 3 micromol/kg, ip; assay type: functional, organism-based
How it was run: (§1)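 Male CD-1 mice (25–30 g) with chronic constriction injury of left sciatic nerve under isoflurane. At peak mechanoallodynia on day 7, given 3 μmol/kg ip in 5% DMSO/saline, or vehicle; n = 6. Paw withdrawal thresholds (g) measured on ipsilateral and contralateral paws over time. Experimenters blinded.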

[18] = tested on: Mus musculus; assay: Antiallodynic activity in CD-1 mouse chronic constriction injury-induced neuropathic pain model assessed as reversal of mechanoallodynia at 3 micromol/kg, ip at 1 hr post-treatment; assay type: functional, organism-based; how it was run: as §1
[19] = tested on: Mus musculus; assay: Antiallodynic activity in adenosine A3 receptor knockout C57BL/6J mouse chronic constriction injury-induced neuropathic pain model assessed as reversal of mechanoallodynia at 3 micromol/kg, ip measured 1 to 5 hrs post-treatment
[20] = molecular target: T3, Adenosine receptor A1; assay: Partial agonist activity at mouse adenosine A1 receptor expressed in HEK293 cell membranes assessed as inhibition of forskolin-stimulated cAMP production preincubated for 30 mins prior to forskolin-treatment measured after 15 mins by ELISA; assay type: functional, cell-based

Chain of Adenosine receptor A2a (Homo sapiens) (P29274 whole entry): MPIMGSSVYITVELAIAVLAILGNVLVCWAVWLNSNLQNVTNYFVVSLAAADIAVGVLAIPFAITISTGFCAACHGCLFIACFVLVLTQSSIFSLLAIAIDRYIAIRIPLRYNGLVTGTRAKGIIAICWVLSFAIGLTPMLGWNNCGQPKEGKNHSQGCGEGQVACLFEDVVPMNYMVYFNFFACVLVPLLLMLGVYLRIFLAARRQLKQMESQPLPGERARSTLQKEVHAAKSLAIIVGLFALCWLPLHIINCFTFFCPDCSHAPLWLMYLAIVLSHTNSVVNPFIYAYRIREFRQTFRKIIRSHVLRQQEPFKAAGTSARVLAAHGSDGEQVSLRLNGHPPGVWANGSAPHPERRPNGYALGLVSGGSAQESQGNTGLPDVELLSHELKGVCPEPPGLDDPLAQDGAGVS
Chain of Adenosine receptor A2a (Mus musculus) (Q60613 whole entry): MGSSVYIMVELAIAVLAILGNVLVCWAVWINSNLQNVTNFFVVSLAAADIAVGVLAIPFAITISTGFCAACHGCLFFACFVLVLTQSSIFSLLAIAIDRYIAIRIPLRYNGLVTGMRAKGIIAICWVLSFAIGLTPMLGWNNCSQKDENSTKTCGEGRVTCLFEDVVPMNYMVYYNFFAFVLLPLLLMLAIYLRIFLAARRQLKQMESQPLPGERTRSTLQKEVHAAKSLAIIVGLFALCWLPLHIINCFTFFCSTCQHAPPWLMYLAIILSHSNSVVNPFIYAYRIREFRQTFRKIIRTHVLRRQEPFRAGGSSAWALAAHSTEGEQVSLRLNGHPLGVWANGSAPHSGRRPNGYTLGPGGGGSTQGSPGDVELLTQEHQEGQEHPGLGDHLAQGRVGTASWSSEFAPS

| Structure (SMILES) | inhibition [2] | inhibition [3] | Efficacy [5] | inhibition [6] | inhibition [7] | Emax [8] | other results |
| --- | --- | --- | --- | --- | --- | --- | --- |
| CCNc1nc(C#Cc2ccccc2Cl)nc2c1ncn2[C@H]1[C@H](O)[C@H](O)[C@@H]2C[C@@H]21 | 11% | 47% | – | – | – | – | inhibition [1]: 50% |
| OC[C@H]1O[C@@H](n2cnc3c(NC4CCCC4)nc(Cl)nc32)[C@H](O)[C@@H]1O | – | – | – | – | – | – | EC50 [4]: 17.7 nM |
| CNc1nc(C#Cc2ccccc2)nc2c1ncn2[C@H]1[C@H](O)[C@H](O)[C@@H]2C[C@@H]21 | 8% | – | – | – | – | – | – |
| O[C@@H]1[C@H](O)[C@@H]2C[C@@H]2[C@H]1n1cnc2c(NCC(c3ccccc3)c3ccccc3)nc(C#Cc3ccccc3Cl)nc21 | 16% | 23% | – | – | – | – | inhibition [1]: 54% |
| O=S(=O)(O)c1ccc(CCNc2nc(C#Cc3ccccc3)nc3c2ncn3[C@H]2[C@H](O)[C@H](O)[C@@H]3C[C@@H]32)cc1 | 1% | 18% | 7.2% | 15% | 10% | – | – |
| O[C@@H]1[C@H](O)[C@@H]2C[C@@H]2[C@H]1n1cnc2c(NCc3cccc(Cl)c3)nc(C#Cc3ccc(-c4ccccc4)cc3)nc21 | 0% | – | – | – | – | – | – |
| CNC(=O)[C@H]1O[C@@H](n2cnc3c(NCc4cccc(I)c4)nc(Cl)nc32)[C@H](O)[C@@H]1O | – | – | – | – | – | 41% | – |
| CNC(=O)[C@@]12C[C@@H]1[C@@H](n1cnc3c(NCc4cccc(Cl)c4)nc(C#Cc4cccc(S(=O)(=O)O)c4)nc31)[C@H](O)[C@@H]2O | 1% | 15% | 98.2% | 7% | 16% | 50% | inhibition [9]: inactive; EC50 [10]: 2.6 nM; Efficacy [11]: 89.3%; Ratio Ki [12]: > 10000; Ratio Ki [13]: > 10000; Ratio Ki [14]: > 1000; Ratio Ki [15]: > 1000; Activity [16]: Active; Activity [17]: inactive; Activity [18]: Active; Activity [19]: inactive |
| CCNc1nc(C#Cc2ccccc2)nc2c1ncn2[C@H]1[C@H](O)[C@H](O)[C@@H]2C[C@@H]21 | 49% | 49% | – | – | – | – | – |
| CNC(=O)[C@@]12C[C@@H]1[C@@H](n1cnc3c(NCCc4ccccc4)nc(C#Cc4ccccc4)nc31)[C@H](O)[C@@H]2O | 1% | 25% | 105% | 32% | 11% | 47% | EC50 [10]: 3.33 nM; Efficacy [11]: 115% |
| CNC(=O)[C@@]12C[C@@H]1[C@@H](n1cnc3c(NCCc4ccc(S(=O)(=O)O)cc4)nc(C#Cc4ccccc4)nc31)[C@H](O)[C@@H]2O | 0% | 7% | 93.8% | 1% | 9% | – | – |
| CNC(=O)[C@@]12C[C@@H]1[C@@H](n1cnc3c(NCc4cccc(Cl)c4)nc(C#Cc4ccc(S(=O)(=O)O)cc4)nc31)[C@H](O)[C@@H]2O | 14% | – | 96.8% | 23% | – | 45% | EC50 [10]: 13 nM; Efficacy [11]: 95.7%; Activity [17]: inactive; Activity [18]: Active; EC50 [20]: 495 nM; Activity [19]: Active |
